Reference: ChEMBL document CHEMBL1123408, “Influence of alkyl-chain fluorination on the action of mammary tumor inhibiting 2,3-bis(hydroxyphenyl)butanes and 2,3-bis(hydroxyphenyl)but-2-enes” (1986)

How the values were obtained:
[1] = target: T1, Estrogen receptor (Mus musculus) (UniProt O08537+P19785); test: (§1) Uterotrophic effect in mice at 100 ug dose; assay type: functional, tissue-based; set-up: unit not given here; settings: Uterus
Procedure, shortened: (§2)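 Immature female NMRI mice, 20 days old, 10 per group, given daily sc injections of 0.1 mL olive oil solution for 3 days. Uteri removed 24 h after the last dose, fixed in Bouin's solution, washed, dried and weighed. Antiestrogenic testing measured inhibition of estrone-stimulated uterine growth.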

[2] = target: T1, Estrogen receptor (Mus musculus); test: Uterotrophic effect in mice at 500 ug dose; assay type: functional, tissue-based; set-up: unit not given here; settings: Uterus; procedure, shortened: as §2
Mus musculus [3] = organism: Mus musculus; test: Relative average tumor wet weight in treated compared to untreated mice at 13.80 mg dose; assay type: functional
Procedure, shortened: (§3)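 MXT mammary tumor pieces of 1-2 mm³ from syngeneic donors were implanted sc by trocar into female BD2F₁ mice aged 8-10 weeks (20.0 ± 1.7 g), groups of 10. From the next day, compound in olive oil was given sc three times weekly for 6 weeks. Tumor wet weight was measured at the end and expressed as % T/C.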

Mus musculus [4] = organism: Mus musculus; test: Relative average tumor wet weight in treated compared to untreated mice at 2.76 mg dose; assay type: functional
Procedure, shortened: (§4)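 Syngeneic female BD2F1 mice (8–10 weeks) received sc trocar implants of 1–2-mm³ MXT tumor pieces, 10 per group. Treatment began the next day: sc doses in olive oil (solution or suspension), three times weekly for 6 weeks. Tamoxifen-treated control group included. Tumor wet weight measured at sacrifice; expressed as % T/C versus untreated controls.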

[5] = target: T1, Estrogen receptor (Mus musculus); test: Uterotrophic effect in BD2F mice bearing transplantable hormone dependent MXT at 13.80 mg dose; assay type: functional, tissue-based; settings: Uterus
Procedure, shortened: (§5)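 MXT-bearing female BD2F1 mice (10 per group) dosed sc in olive oil three times weekly for 6 weeks from the day after tumor transplantation. Uteri excised at sacrifice and dry weight determined; values given as mean ± SD.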

[6] = target: T1, Estrogen receptor (Mus musculus); test: (§6) Uterotrophic effect in mice at 10 ug dose; assay type: functional, tissue-based; settings: Uterus; procedure, shortened: as §2
[7] = target: T1, Estrogen receptor (Mus musculus); test: (§7) Uterotrophic effect in mice at 0 ug dose; assay type: functional, tissue-based; set-up: unit not given here; settings: Uterus; procedure, shortened: as §2
[8] = target: T1, Estrogen receptor (Mus musculus); test: Uterotrophic effect in mice at 25 ug dose; assay type: functional, tissue-based; set-up: unit not given here; settings: Uterus; procedure, shortened: as §2
[9] = target: T1, Estrogen receptor (Mus musculus); test: Anti-uterotrophic effect in mice at 500 ug dose; assay type: functional
Procedure, shortened: (§8)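 Immature female NMRI mice, 20 days old (14.5 ± 1.2 g), randomized into groups of 10. Each received a daily sc injection of compound in 0.1 mL olive oil for 3 days, given together with estrone. Uteri were taken 24 h after the last injection, fixed in Bouin's solution, washed, dried and weighed. The read-out was inhibition of estrone-stimulated uterine growth.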

[10] = target: T1, Estrogen receptor (Mus musculus); test: Uterotrophic effect in BD2F mice bearing transplantable hormone dependent MXT at 2.76 mg dose; assay type: functional, tissue-based; settings: Uterus; procedure, shortened: as §5
[11] = target: T1, Estrogen receptor (Mus musculus); test: as §7; assay type: functional, tissue-based; set-up: unit not given here; settings: Uterus; procedure, shortened: as §2; remark: listed apart in the source
[12] = target: T1, Estrogen receptor (Mus musculus); test: Uterotrophic effect in mice at 5 ug dose; assay type: functional, tissue-based; settings: Uterus; procedure, shortened: as §2
[13] = target: T1, Estrogen receptor (Mus musculus); test: Uterotrophic effect in mice at 1000 ug dose; assay type: functional, tissue-based; set-up: unit not given here; settings: Uterus; procedure, shortened: as §2
[14] = target: T1, Estrogen receptor (Mus musculus); test: as §1; assay type: functional, tissue-based; set-up: unit not given here; settings: Uterus; procedure, shortened: as §2; remark: listed apart in the source
[15] = target: T1, Estrogen receptor (Mus musculus); test: Uterotrophic effect in BD2F mice bearing transplantable hormone dependent MXT at 4 mg dose; assay type: functional, tissue-based; procedure, shortened: as §5
[16] = target: T1, Estrogen receptor (Mus musculus); test: (§9) Uterotrophic effect in mice at 1 ug dose; assay type: functional, tissue-based; set-up: unit not given here; settings: Uterus; procedure, shortened: as §2
[17] = target: T1, Estrogen receptor (Mus musculus); test: as §6; assay type: functional, tissue-based; set-up: unit not given here; settings: Uterus; procedure, shortened: as §2
[18] = target: T1, Estrogen receptor (Mus musculus); test: Uterotrophic effect in mice at 0.1 ug dose; assay type: functional, tissue-based; set-up: unit not given here; settings: Uterus; procedure, shortened: as §2
Mus musculus [19] = organism: Mus musculus; test: Relative average tumor wet weight in treated compared to untreated mice at 4 mg dose; assay type: functional; procedure, shortened: as §4
Mus musculus [20] = organism: Mus musculus; test: Relative average tumor wet weight in treated compared to untreated mice at 0.8 mg dose; assay type: functional; procedure, shortened: as §3
[21] = target: T1, Estrogen receptor (Mus musculus); test: Uterotrophic effect in BD2F mice bearing transplantable hormone dependent MXT at 0.8 mg dose; assay type: functional, tissue-based; procedure, shortened: as §5
[22] = target: T1, Estrogen receptor (Mus musculus); test: Anti-uterotrophic effect in mice at 25 ug dose; assay type: functional; procedure, shortened: as §8
[23] = target: T1, Estrogen receptor (Mus musculus); test: as §9; assay type: functional, tissue-based; settings: Uterus; procedure, shortened: as §2

T1 sequence (O08537 whole entry, looked up): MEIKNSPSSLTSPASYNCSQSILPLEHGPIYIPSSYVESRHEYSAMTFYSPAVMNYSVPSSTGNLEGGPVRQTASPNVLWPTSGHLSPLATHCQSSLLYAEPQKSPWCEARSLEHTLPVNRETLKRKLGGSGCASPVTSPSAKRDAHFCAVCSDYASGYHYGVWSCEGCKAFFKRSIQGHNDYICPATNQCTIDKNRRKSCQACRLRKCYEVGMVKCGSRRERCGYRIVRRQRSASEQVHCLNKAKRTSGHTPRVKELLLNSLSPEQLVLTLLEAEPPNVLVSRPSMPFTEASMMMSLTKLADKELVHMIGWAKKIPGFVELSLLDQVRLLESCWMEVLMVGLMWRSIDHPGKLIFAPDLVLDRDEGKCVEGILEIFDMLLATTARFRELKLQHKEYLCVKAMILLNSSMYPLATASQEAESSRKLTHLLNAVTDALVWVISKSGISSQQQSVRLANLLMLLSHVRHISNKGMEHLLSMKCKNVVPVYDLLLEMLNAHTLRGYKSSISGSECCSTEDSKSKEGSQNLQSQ
T1 sequence (P19785 whole entry, looked up): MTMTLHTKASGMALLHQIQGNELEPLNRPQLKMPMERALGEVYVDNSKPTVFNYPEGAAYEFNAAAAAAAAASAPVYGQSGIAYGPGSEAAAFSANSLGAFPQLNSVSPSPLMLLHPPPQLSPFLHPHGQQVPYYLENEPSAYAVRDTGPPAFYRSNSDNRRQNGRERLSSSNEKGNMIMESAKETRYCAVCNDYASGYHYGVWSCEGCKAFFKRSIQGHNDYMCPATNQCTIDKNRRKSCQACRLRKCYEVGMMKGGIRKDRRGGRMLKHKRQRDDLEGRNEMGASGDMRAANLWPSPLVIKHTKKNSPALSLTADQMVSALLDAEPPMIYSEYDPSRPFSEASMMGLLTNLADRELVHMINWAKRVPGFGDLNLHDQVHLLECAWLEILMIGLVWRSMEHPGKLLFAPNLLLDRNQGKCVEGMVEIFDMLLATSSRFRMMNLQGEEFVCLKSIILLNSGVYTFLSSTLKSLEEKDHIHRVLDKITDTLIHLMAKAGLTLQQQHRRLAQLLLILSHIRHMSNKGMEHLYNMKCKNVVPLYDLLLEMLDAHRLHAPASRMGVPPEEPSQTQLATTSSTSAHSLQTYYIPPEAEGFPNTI

Structure (SMILES)	Effect [1]	Effect [2]	TC (Mus musculus [3])	TC (Mus musculus [4])	Effect [5]	Effect [7]	Effect [8]	Effect [10]	Effect [11]	Effect [12]	Effect [13]	Effect [14]	Effect [17]	further results
C/C(=C(/C)c1cccc(O)c1)c1cccc(O)c1	13.8	33.1	69.9%	88%	88.4	12.9	42.3	80.7	13.3	37.2	12.8	43.5		Effect [6]: 12.2; inhibition [9]: 27.2%
Oc1ccc([C@H]([C@H](c2ccc(O)cc2)C(F)(F)F)C(F)(F)F)cc1									10.8				35.4	Uterus effect [15]: 188; Effect [16]: 42.5; Effect [18]: 46.9; TC (Mus musculus [19]): 7.2%; TC (Mus musculus [20]): 21.3%; Uterus effect [21]: 136
C/C(=C(/C)c1ccc(O)cc1)c1ccc(O)cc1 [DIMETHYLSTILBESTROL]	35.9	48.7	46.2%	69.5%	70.4	14.8	32	74.7	16.7	39.2	41.8	39.8	25.4	inhibition [22]: 30.1%; Effect [23]: 20.6
